The conditions of data set [1]: in vivo, ref [27], [28]; cited from earlier work.
For data set [2] the following is noted: cited from earlier work.
A further data set relates to GC-A. The settings on record: ref [15], cited from earlier work.
Data set [3] addresses T1, human GC-A (Homo sapiens, UniProt P16066).
T1 sequence (P16066 33-1061): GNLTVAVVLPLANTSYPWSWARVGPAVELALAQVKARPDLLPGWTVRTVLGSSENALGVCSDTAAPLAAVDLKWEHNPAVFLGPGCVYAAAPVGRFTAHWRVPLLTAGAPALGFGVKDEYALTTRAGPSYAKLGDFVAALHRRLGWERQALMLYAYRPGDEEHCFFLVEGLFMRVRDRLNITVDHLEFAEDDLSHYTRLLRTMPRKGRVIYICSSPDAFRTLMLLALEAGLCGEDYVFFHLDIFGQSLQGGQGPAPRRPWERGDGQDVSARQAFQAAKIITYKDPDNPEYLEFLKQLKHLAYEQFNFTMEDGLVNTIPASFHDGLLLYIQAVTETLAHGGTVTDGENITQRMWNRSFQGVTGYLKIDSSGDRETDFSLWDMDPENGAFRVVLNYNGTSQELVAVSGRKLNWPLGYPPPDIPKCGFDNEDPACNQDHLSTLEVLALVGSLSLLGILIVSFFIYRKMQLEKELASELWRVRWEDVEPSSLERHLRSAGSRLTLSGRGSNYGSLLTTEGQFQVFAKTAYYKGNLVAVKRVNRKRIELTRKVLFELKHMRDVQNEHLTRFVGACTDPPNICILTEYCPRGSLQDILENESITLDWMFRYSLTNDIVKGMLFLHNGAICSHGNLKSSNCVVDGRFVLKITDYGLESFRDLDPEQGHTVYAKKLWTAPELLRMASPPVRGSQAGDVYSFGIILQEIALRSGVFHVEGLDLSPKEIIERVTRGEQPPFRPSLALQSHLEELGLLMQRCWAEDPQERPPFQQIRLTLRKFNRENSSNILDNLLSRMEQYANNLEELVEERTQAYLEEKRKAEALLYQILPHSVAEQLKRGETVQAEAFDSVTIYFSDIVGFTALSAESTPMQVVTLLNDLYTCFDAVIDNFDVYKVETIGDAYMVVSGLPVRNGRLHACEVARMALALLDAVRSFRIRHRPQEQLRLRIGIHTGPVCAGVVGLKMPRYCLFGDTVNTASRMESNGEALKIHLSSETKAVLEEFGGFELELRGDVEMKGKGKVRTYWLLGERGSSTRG
Kind of data set: Cellular cGMP elevation in HEK293 cells stably expressing human GC-A. The data set is classed as cell-based. A digest of the protocol:
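HEK293 cells stably expressing human GC-A, held serum-free 4–12 h to 75%–90% confluence. Preincubated 10 min at 37 °C in DMEM with 1 mmol/L IBMX and 25 mmol/L HEPES pH 7.4, then exposed 3 min to increasing peptide in the same medium. Stopped with ice-cold 80% ethanol; dried supernatant assayed for cGMP by RIA. Triplicates in 3 separate assays; EC50 with 95% CI.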

Data set [4] concerns the target T1, human GC-A. Kind of data set: Whole-cell 125I-ANP competition binding, 293-GC-A cells. The settings on record: IC50 proBNP1–108 / IC50 BNP1–32. A digest of the protocol: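 293-GC-A cells on poly-d-lysine, at 75%–90% confluence, held 1–2 h at 37 °C in DMEM with 0.2% BSA. Incubated 1 h at 4 °C with ¹²⁵I-ANP in 1% BSA binding medium, with or without increasing unlabeled peptide. Washed twice with ice-cold PBS, lysed in 1 mol/L NaOH, γ-counted. B/Bo plotted against log competitor to give IC50. Triplicates in 3 experiments.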

Data set [5] in a line: Proteolytic inactivation by human kidney membranes with GC-A receptor bioassay. It is filed as in vitro ADME.

With “B-type natriuretic peptide [BNP, reference compound]”, in data set [1], the Half-life in humans is given as 20 min. Also, the Half-life in rats in data set [2] (rat, in vivo) was 1 min.
For the substance “glycosylated proBNP1–108: glycosylated version of human proBNP1–108 studied in cited literature”, the “Half-life in rats compared with nonglycosylated proBNP1–108” value in data set [2] (result in words, ref [26]) is recorded as “longer half-life”. Moreover, the “Potency on activation of GC-A, glycosylated versus nonglycosylated” value with GC-A (result in words) is on record as “no significant difference”.
Take “proBNP1–108: recombinant human 108-residue BNP prohormone with N-terminal His6-tag and rTEV site, expressed in E. coli”: in the data set with human GC-A [3] (EC50 proBNP1–108 / EC50 BNP1–32), the “Fold greater EC50 than BNP1–32 on GC-A” value is given as “approximately 13 fold”. Further, the “Maximal stimulation of GC-A” value with human GC-A [3] (result in words) was “near-maximum activities”. Besides, in the data set with human GC-A [4], the “Fold higher IC50 than BNP1–32 on GC-A” value is “approximately 35 fold”. Moreover, in data set [5], the “Fold longer half time for degradation by human kidney membranes than BNP1–32” value was 2.7 fold and the “Fold longer time for complete inactivation than BNP1–32” value is 6 fold. For the same substance, the “Fold reduced potency compared with BNP1–32” value in the data set on GC-A (cGMP in human endothelial and vascular smooth muscle cells) was 6- to 8 fold.

Source of the values: paper PMC4855511 (Clinical chemistry, 2011).
